Measured values reported in ChEMBL document CHEMBL1155315, “Towards to hENT1-nucleoside transporter selective imaging agents. Synthesis and in vitro evaluation of the radiolabeled SAENTA analogues” (Bioorg Med Chem Lett, 2009).
pIC50, pKd, pKi: −log10 of the molar value.

Tests used:
[1] = target: T1, Equilibrative nucleoside transporter 1 (Homo sapiens, UniProt Q99808); experiment: Displacement of SAENTA-fluorescein from human ENT1 in HL60 cells by flow cytometry; format: cell-based, HL-60
T1 sequence (Q99808 whole entry): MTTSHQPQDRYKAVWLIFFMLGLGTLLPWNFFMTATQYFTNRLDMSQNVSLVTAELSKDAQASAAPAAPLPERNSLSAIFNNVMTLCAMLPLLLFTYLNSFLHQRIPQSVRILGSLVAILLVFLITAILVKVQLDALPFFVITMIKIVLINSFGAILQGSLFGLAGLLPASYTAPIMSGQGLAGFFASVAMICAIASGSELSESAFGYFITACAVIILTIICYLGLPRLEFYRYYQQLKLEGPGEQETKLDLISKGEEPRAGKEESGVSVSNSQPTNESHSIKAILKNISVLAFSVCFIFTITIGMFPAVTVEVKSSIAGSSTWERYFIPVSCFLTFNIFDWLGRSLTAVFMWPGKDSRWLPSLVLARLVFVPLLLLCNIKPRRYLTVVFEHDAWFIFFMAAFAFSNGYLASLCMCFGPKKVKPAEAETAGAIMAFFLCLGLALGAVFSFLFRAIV
In short: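 HL60 cells were preincubated with the inhibitor, then exposed to 50 nM SAENTA-fluorescein and analysed by flow cytometry (example inhibitor levels 5, 25 and 50 nM). IC50 is the concentration inhibiting 50% of SAENTA-fluorescein binding, from nonlinear regression of inhibitor concentration–fluorescence curves. Ki = IC50/(1+[S]/KD), using the SAENTA-fluorescein concentration and KD.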

[2] = target: T2, Equilibrative nucleoside transporter 1 (Homo sapiens) (UniProt Q99808); experiment: (§1) Binding affinity to human ENT1 in panc1 cells by flow cytometry; format: cell-based
T2 sequence (whole entry): T1 sequence (Q99808 whole entry)
In short: (§2)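 Apparent KD and Bmax of SAENTA-fluorescein on each cell line, from flow-cytometric binding over a range of SAENTA-fluorescein concentrations. Specific binding is total minus nonspecific fluorescence, with nonspecific fluorescence measured in the presence of 7.2 μM NBMPR. Saturation parameters come from curve fitting; Bmax is given as mean fluorescence units per 10^4 cells.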

[3] = target: T1, Equilibrative nucleoside transporter 1; experiment: as §1; format: cell-based; in short: as §2
[4] = target: T2, Equilibrative nucleoside transporter 1 (Homo sapiens); experiment: (§3) Binding affinity to human ENT1 in Capan1 cells by flow cytometry; format: cell-based; details: CAPAN-1; in short: as §2
[5] = target: T1, Equilibrative nucleoside transporter 1; experiment: as §3; format: cell-based, CAPAN-1; in short: as §2
[6] = target: T2, Equilibrative nucleoside transporter 1 (Homo sapiens); experiment: (§4) Binding affinity to human ENT1 in MIA-PaCa2 cells by flow cytometry; format: cell-based; in short: as §2
[7] = target: T1, Equilibrative nucleoside transporter 1; experiment: as §4; format: cell-based; in short: as §2
[8] = target: T2, Equilibrative nucleoside transporter 1 (Homo sapiens); experiment: (§5) Binding affinity to human ENT1 in SK-PC1 cells by flow cytometry; format: cell-based; in short: as §2
[9] = target: T1, Equilibrative nucleoside transporter 1; experiment: as §5; format: cell-based; in short: as §2
[10] = target: T2, Equilibrative nucleoside transporter 1 (Homo sapiens); experiment: (§6) Binding affinity to human ENT1 in BX-PC3 cells by flow cytometry; format: cell-based; details: BXPC-3; in short: as §2
[11] = target: T1, Equilibrative nucleoside transporter 1; experiment: as §6; format: cell-based, BXPC-3; in short: as §2
[12] = target: T2, Equilibrative nucleoside transporter 1 (Homo sapiens); experiment: (§7) Binding affinity to human ENT1 in HL60 cells by flow cytometry; format: cell-based; details: HL-60; in short: as §2
[13] = target: T1, Equilibrative nucleoside transporter 1; experiment: as §7; format: cell-based, HL-60; in short: as §2

| SMILES | pIC50 [1] | pKi [1] | Bmax [2] [MFU] | pKd [3] | Bmax [4] [MFU] | pKd [5] | Bmax [6] [MFU] | pKd [7] | Bmax [8] [MFU] | pKd [9] | Bmax [10] [MFU] | pKd [11] | Bmax [12] [MFU] | pKd [13] |
| --- | --- | --- | --- | --- | --- | --- | --- | --- | --- | --- | --- | --- | --- | --- |
| O=C(CCCCCNC(=O)c1ccc(F)cc1)NCCSC[C@H]1O[C@@H](n2cnc3c(NCc4ccc([N+](=O)[O-])cc4)ncnc32)[C@H](O)[C@@H]1O | 8.29 | 10.19 | – | – | – | – | – | – | – | – | – | – | – | – |
| O=C(CCCCCNC(=O)c1ccc2c(c1)C(=O)OC21c2ccc(O)cc2Oc2cc(O)ccc21)NCCSC[C@H]1O[C@@H](n2cnc3c(NCc4ccc([N+](=O)[O-])cc4)ncnc32)[C@H](O)[C@@H]1O | – | – | 49.8 | 8.42 | 9.5 | 9.49 | 30.7 | 9.04 | 2.6 | 9.40 | 6.7 | 9.44 | 21.1 | 9.59 |
| O=C(CCCCCNC(=O)c1cccc(I)c1)NCCSC[C@H]1O[C@@H](n2cnc3c(NCc4ccc([N+](=O)[O-])cc4)ncnc32)[C@H](O)[C@@H]1O | 8.85 | 10.74 | – | – | – | – | – | – | – | – | – | – | – | – |
